Laboratory results published in ChEMBL document CHEMBL4622848, “Syntheses, in vitro α-amylase and α-glucosidase dual inhibitory activities of 4-amino-1,2,4-triazole derivatives their molecular docking and kinetic studies” (Bioorg Med Chem, 2020).

Legend:
Alpha amylase = biological target: T1, Alpha amylase (Homo sapiens, UniProt P0DUB6); assay: Inhibition of alpha-amylase (unknown origin) using starch as substrate preincubated for 10 mins followed by substrate addition and measured after 10 mins by dinitrosalicylic acid reagent based assay
T1 sequence (P0DUB6 whole entry): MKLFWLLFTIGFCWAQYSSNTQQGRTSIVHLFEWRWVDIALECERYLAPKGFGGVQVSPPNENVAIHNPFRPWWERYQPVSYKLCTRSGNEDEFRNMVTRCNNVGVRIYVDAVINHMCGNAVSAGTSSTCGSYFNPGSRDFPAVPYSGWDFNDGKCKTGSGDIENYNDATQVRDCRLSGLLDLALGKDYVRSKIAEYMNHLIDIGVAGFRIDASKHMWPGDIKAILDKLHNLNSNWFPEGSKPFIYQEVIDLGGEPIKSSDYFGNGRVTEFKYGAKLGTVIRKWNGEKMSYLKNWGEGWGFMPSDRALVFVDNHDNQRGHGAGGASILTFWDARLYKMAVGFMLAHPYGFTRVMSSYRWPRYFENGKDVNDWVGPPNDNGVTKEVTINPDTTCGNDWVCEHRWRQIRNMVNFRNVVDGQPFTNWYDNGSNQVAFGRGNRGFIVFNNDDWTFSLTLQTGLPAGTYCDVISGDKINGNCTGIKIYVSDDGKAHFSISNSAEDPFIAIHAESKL
How it was run: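 Enzyme at 0.5 mg/mL in […] pH 6.9, preincubated 10 min at 25 °C with test sample (100, 200, 400, 800, 1000 µg/mL). Then 1% starch in 0.02 M sodium phosphate pH 6.9 added, 10 min at 25 °C.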

[1] = Inhibition of rat intestinal alpha-glucosidase using p-nitrophenyl-alpha-D-glucopyranoside as substrate preincubated for 5 mins followed by substrate addition and measured after 5 mins by spectrophotometric analysis
How it was run: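 Enzyme source: rat intestinal acetone powder in saline (100:1 w/v), sonicated and centrifuged; supernatant used. Samples (5 mg/mL in DMSO) in 100 mM phosphate buffer pH 6.8, incubated 5 min with enzyme. Then 5 mM p-nitrophenyl-α-D-glucopyranoside added, and p-nitrophenol read at 405 nm after 5 min. Blanks had buffer in place of substrate, controls had DMSO. Inhibition computed from control and sample absorbance.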

Homo sapiens [2] = species: Homo sapiens; assay: Uncompetitive inhibition of alpha-glucosidase (unknown origin) assessed as Km using varying levels of para-nitrophenyl-R-D-maltoside as substrate incubated for 30 mins by Lineweaver-Burk plot analysis
How it was run: (§1)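 Enzyme at 0.2 mg/mL per well in deionized water with PIPES pH 7.0. Inhibitor at 0.0625–0.4 mM (0.0625, 0.125, 0.3, 0.4), substrate p-nitrophenyl-R-D-maltoside at 0.1, 0.2, 0.4, 0.8 and 1.0 mM. Incubated 30 min at 25 °C with readings at 1-min intervals on a plate reader. Km and Vmax derived by enzyme-kinetic graph fitting.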

Homo sapiens [3] = species: Homo sapiens; assay: Uncompetitive inhibition of alpha-glucosidase (unknown origin) assessed as Vmax using varying levels of para-nitrophenyl-R-D-maltoside as substrate incubated for 30 mins by Lineweaver-Burk plot analysis; how it was run: as §1
[4] = tested on: COc1cc(/C=N/n2cnnc2)ccc1F; assay: (§2) Mixed type inhibition of alpha-amylase (unknown origin) assessed as Km using varying level of para-nitrophenyl-R-D-maltoside as substrate incubated for 30 mins by Lineweaver-Burk plot analysis; conditions: Homo sapiens
How it was run: (§3)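 Kinetics run with inhibitor at 0.0625, 0.125, 0.3 and 0.4 mM and p-nitrophenyl-R-D-maltoside at 0.1, 0.2, 0.4, 0.8 and 1.0 mM. Enzyme at 0.2 mg/mL per well in deionized water, PIPES buffer pH 7.0, 30 min at 25 °C, absorbance on a plate reader. Vmax and Km obtained by enzyme-kinetic graph fitting.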

[5] = tested on: Oc1ccc(/C=N/n2cnnc2)cc1Br; assay: as §2; conditions: Homo sapiens; how it was run: as §3
Oc1ccc(/C=N/n2cnnc2)cc1 [6] = assay: as §2; conditions: Homo sapiens; how it was run: as §3
[7] = tested on: COc1ccc(/C=N/n2cnnc2)c(F)c1; assay: as §2; conditions: Homo sapiens; how it was run: as §3
Nc1ncccc1/C=N/n1cnnc1 [8] = assay: as §2; conditions: Homo sapiens; how it was run: as §3
[9] = tested on: C(=N/n1cnnc1)\c1cc2ccccc2[nH]1; assay: as §2; conditions: Homo sapiens; how it was run: as §3
[10] = tested on: O=[N+]([O-])c1cc(O)cc(/C=N/n2cnnc2)c1; assay: as §2; conditions: Homo sapiens; how it was run: as §3
[11] = tested on: Clc1ccc(/C=N/n2cnnc2)c(Cl)c1; assay: as §2; conditions: Homo sapiens; how it was run: as §3
[12] = tested on: O=[N+]([O-])c1ccc(/C=N/n2cnnc2)cc1; assay: as §2; conditions: Homo sapiens; how it was run: as §3
[13] = tested on: COc1cc(/C=N/n2cnnc2)cc(OC)c1Br; assay: as §2; conditions: Homo sapiens; how it was run: as §3
[14] = tested on: COc1cc(/C=N/n2cnnc2)ccc1F; assay: (§4) Mixed type inhibition of alpha-amylase (unknown origin) assessed as Vmax using varying levels of para-nitrophenyl-R-D-maltoside as substrate incubated for 30 mins by Lineweaver-Burk plot analysis; conditions: Homo sapiens; how it was run: as §3
[15] = tested on: Oc1ccc(/C=N/n2cnnc2)cc1Br; assay: as §4; conditions: Homo sapiens; how it was run: as §3
Oc1ccc(/C=N/n2cnnc2)cc1 [16] = assay: as §4; conditions: Homo sapiens; how it was run: as §3
[17] = tested on: COc1ccc(/C=N/n2cnnc2)c(F)c1; assay: as §4; conditions: Homo sapiens; how it was run: as §3
Nc1ncccc1/C=N/n1cnnc1 [18] = assay: as §4; conditions: Homo sapiens; how it was run: as §3
[19] = tested on: C(=N/n1cnnc1)\c1cc2ccccc2[nH]1; assay: as §4; conditions: Homo sapiens; how it was run: as §3
[20] = tested on: O=[N+]([O-])c1cc(O)cc(/C=N/n2cnnc2)c1; assay: as §4; conditions: Homo sapiens; how it was run: as §3
[21] = tested on: Clc1ccc(/C=N/n2cnnc2)c(Cl)c1; assay: as §4; conditions: Homo sapiens; how it was run: as §3
[22] = tested on: O=[N+]([O-])c1ccc(/C=N/n2cnnc2)cc1; assay: as §4; conditions: Homo sapiens; how it was run: as §3
[23] = tested on: COc1cc(/C=N/n2cnnc2)cc(OC)c1Br; assay: as §4; conditions: Homo sapiens; how it was run: as §3

Compound	IC50 (Alpha amylase) [µM]	IC50 [1] [µM]	further results
COc1cccc(OC)c1/C=N/n1cnnc1	4.37	4.29	–
O=[N+]([O-])c1ccc(/C=N/n2cnnc2)cc1	2.36	2.47	Km (Homo sapiens [2]): 500 µM; Vmax (Homo sapiens [3]): 680 µM/min
C(=N\n1cnnc1)/c1cc2ccccc2[nH]1	2.01	2.09	Km (Homo sapiens [2]): 300 µM; Vmax (Homo sapiens [3]): 703 µM/min
Clc1ccc(/C=N/n2cnnc2)cc1	4.36	4.28	–
C(=N\n1cnnc1)/c1ccc(OCc2ccccc2)cc1	5.04	5.44	–
COc1ccc(/C=N/n2cnnc2)c(F)c1	2.9	2.33	Km (Homo sapiens [2]): 500 µM; Vmax (Homo sapiens [3]): 701 µM/min
COc1ccc(/C=N/n2cnnc2)cc1OCc1ccccc1	6.23	6.54	–
CCOc1ccc(/C=N/n2cnnc2)cc1OC	5.24	5.36	–
C(=N\n1cnnc1)/c1cc2ccc3cccc4ccc(c1)c2c34	6.41	6.3	–
COc1ccc(Br)c(/C=N/n2cnnc2)c1O	5.25	5.52	–
CCOc1cc(/C=N/n2cnnc2)ccc1OC	5.22	5.47	–
CC(C)(C)c1ccc(/C=N/n2cnnc2)cc1	6.44	6.37	–
Oc1ccc(/C=N/n2cnnc2)c(O)c1	5.95	5.44	–
Nc1ncccc1/C=N/n1cnnc1	2.28	2.44	Km (Homo sapiens [2]): 500 µM; Vmax (Homo sapiens [3]): 685 µM/min
COc1cc(/C=N/n2cnnc2)ccc1O	5.94	5.3	–
COc1cc(/C=N/n2cnnc2)ccc1F	2.33	2.27	Km (Homo sapiens [2]): 500 µM; Vmax (Homo sapiens [3]): 697 µM/min
O=[N+]([O-])c1cc(O)cc(/C=N/n2cnnc2)c1	2.41	2.31	Km (Homo sapiens [2]): 500 µM; Vmax (Homo sapiens [3]): 695 µM/min
O=[N+]([O-])c1ccc(Cl)c(/C=N/n2cnnc2)c1	4.46	4.37	–

Compound	IC50 (Alpha amylase) [µM]	IC50 [1] [µM]	further results
COc1ccc(/C=N/n2cnnc2)c(OC)c1	4.37	4.28	–
Oc1ccc(/C=N/n2cnnc2)c(O)c1O	5.92	5.74	–
Oc1ccc(O)c(/C=N/n2cnnc2)c1	5.27	5.37	–
COc1cc(/C=N/n2cnnc2)cc(OC)c1O	3.31	3.27	–
C[C@H]1O[C@H](O[C@H]2[C@H](O)[C@@H](O)[C@@H](O[C@H]3[C@H](O)[C@@H](O)C(O)O[C@@H]3CO)O[C@@H]2CO)[C@H](O)[C@@H](O)[C@@H]1N[C@H]1C=C(CO)[C@@H](O)[C@H](O)[C@H]1O (some centres not stated) [ACARBOSE]	–	1.99	–
Oc1ccc(/C=N/n2cnnc2)cc1	2.99	2.62	Km (Homo sapiens [2]): 400 µM; Vmax (Homo sapiens [3]): 701 µM/min
Oc1ccc(/C=N/n2cnnc2)cc1Br	2.27	2.37	Km (Homo sapiens [2]): 400 µM; Vmax (Homo sapiens [3]): 698 µM/min
Alpha amylase (Homo sapiens) (from UniProt P0DUB6)	–	–	Km [4]: 1300 µM; Km [5]: 1200 µM; Km (Oc1ccc(/C=N/n2cnnc2)cc1 [6]): 1300 µM; Km [7]: 1300 µM; Km (Nc1ncccc1/C=N/n1cnnc1 [8]): 1000 µM; Km [9]: 1500 µM; Km [10]: 1300 µM; Km [11]: 1200 µM; Km [12]: 900 µM; Km [13]: 1300 µM; Vmax [14]: 241 µM/min; Vmax [15]: 221 µM/min; Vmax (Oc1ccc(/C=N/n2cnnc2)cc1 [16]): 237 µM/min; Vmax [17]: 238 µM/min; Vmax (Nc1ncccc1/C=N/n1cnnc1 [18]): 213 µM/min; Vmax [19]: 256 µM/min; Vmax [20]: 232 µM/min; Vmax [21]: 221 µM/min; Vmax [22]: 207 µM/min; Vmax [23]: 242 µM/min
COc1cc(/C=N/n2cnnc2)cc(OC)c1OC	5.12	5.46	–
Clc1ccc(/C=N/n2cnnc2)c(Cl)c1	2.18	2.49	Km (Homo sapiens [2]): 500 µM; Vmax (Homo sapiens [3]): 685 µM/min
COc1ccc(Br)cc1/C=N/n1cnnc1	3.3	3.46	–
Cc1ccc(/C=N/n2cnnc2)c(C)c1	4.34	4.27	–
Oc1ccc(/C=N/n2cnnc2)cc1O	5.69	5.44	–
C(=N\n1cnnc1)/c1c2ccccc2cc2ccccc12	5.27	5.41	–
O=[N+]([O-])c1cccc(/C=N/n2cnnc2)c1	5.97	5.37	–
CC(C)(C)c1cc(/C=N/n2cnnc2)c(C(C)(C)C)cc1O	6.23	6.34	–
COc1cc(/C=N/n2cnnc2)cc(OC)c1Br	2.25	2.52	Km (Homo sapiens [2]): 700 µM; Vmax (Homo sapiens [3]): 690 µM/min
